MT stabilize HCS = microtubule stabilization, imaging screen | % tubulin-high responders, % at 10 µM | HeLa tubulin immunostaining HCS, 24 h; share of cells brighter than vehicle mean+2SD | AID 2205 | actives 0.83% (n = 200,000);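 active = plate Z-score above 3 for both tubulin-high and condensed-nucleus cell shares, with cell loss under 80%, at 10 µM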;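 also: anti alpha tubulin signal scored within the nucleus-defined area of each cell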
Yeast life ext = extends the lifespan of yeast; S. cerevisiae growth with nicotinamide, OD615; deaD strain in restrictive glucose medium; inhibition of the nicotinamide effect, % at 10 µM; actives 0.68% (n = 130,000); AID 775;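 active = inhibition above a set limit, placed 3 SD over the median of all compounds, cut at about 26% in these data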
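Assay system: engineered S. cerevisiae DeaD replicative-lifespan strain, galactose-grown log-phase cells; Buffer or medium: CSMM-D glucose medium, restrictive; Probe or stimulus: nicotinamide 1.5 mM; Compound: single dose 10 µM compound, 0.25% DMSO; Schedule: 4 h preincubation then 48 h treatment at 30 °C; Technique: OD615 measurement.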
RAM inhibit = inhibitors of the yeast RAM network; inhibition, % at 50 µM; S. cerevisiae dse1pr::URA3 reporter, 5-FOA growth OD615, 2 d; analog-sensitive cbk1-as2 kinase mutant strain; actives 1.8% (n = 190,000);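 active = inhibition above a set limit, 3 SD over mean compound inhibition, cut at about 8.4% in these data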;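 also: inhibition rescues growth on 5-FOA so higher OD means more RAM inhibition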
Yeast growth inh = reduces growth of yeast BB579 in restrictive medium. S. cerevisiae BB579 growth, OD615, 48 h. inhibition, % at 10 µM. actives 0.51% (n = 140,000). AID 804;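 active = inhibition above a set limit, 3 SD over the mean compound inhibition, cut at about 44% in these data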
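System: DeaD yeast strain BB579; buffer or medium: CSMM-D dextrose restrictive medium; technique: OD at 615 nm; schedule: 4 h cell preincubation, 48 h compound exposure, 30 °C humidified; doses: single 10 µM dose; controls: amphotericin B 10 µg/mL, positive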
b-catenin transl = alters nuclear translocation of beta-catenin in HeLa cells; immunofluorescence imaging; nuclear translocation activity, % at 5 µM; actives 0.3% (n = 190,000);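 active = nuclear translocation activity above 50% at 5 µM, with a well cell count of 50 or more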;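 also: per-cell ratio of nuclear to cytoplasmic median beta-catenin stain intensity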
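Technique: fluorescence imaging of beta-catenin antibody stain plus DAPI / Material: human HeLa cell line / Incubation: compound treatment 24 h, 37°C, 5% CO2 / Read-out basis: % activation of per-cell nuclear versus cytoplasmic median beta-catenin signal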
HMGR II inh = inhibitors of class II HMG-CoA reductase from Enterococcus faecalis; actives 0.41% (n = 190,000); inhibition, % at 10 µM; AID 1066; purified E. faecalis HMGR, NADPH absorbance 340 nm kinetic;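 active = inhibition above a set limit, the median over all tested compounds plus 3 SD, cut at about 9.5% in these data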;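 also: enzyme runs in reverse so mevalonate oxidation gives rising NADPH absorbance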
Hits are given with their value; . = inactive; / = not tested or not shown; ! = repeats disagree. This is a sample that favours compounds with a hit; in the whole collection about 3.5% have one here.

SMILES	MT stabilize HCS	Yeast life ext	RAM inhibit	Yeast growth inh	b-catenin transl	HMGR II inh
O=c1c2ccccc2c(C=Nc2cccc(S(=O)(=O)NCc3ccco3)c2)c(O)n1-c1ccc(Cl)cn1	.	.	8.6	.	.	.
COc1ccc(-n2c(C)c(C(C)=O)c3cc(OCC(N)=O)ccc32)cc1	.	/	8.8	/	.	.
Cc1nc2c3cc(Cl)ccc3n(CCN3CCCCC3)c2s1	24.5	.	.	.	96.7	.
CCNCCNC(=O)c1c(O)c2ccccc2n(CC)c1=O	.	.	.	.	.	.
COc1cc([N+](=O)[O-])ccc1NC(=O)CCCOc1cc(C)ccc1C	.	.	9.9	.	.	.
COc1ccccc1NC(=S)N(Cc1ccco1)Cc1cc2cc(C)ccc2[nH]c1=O	32.9	.	.	.	.	.
Cc1ccc(N=C2NC(=O)/C(=C/c3cccn3C)S2)cc1	/	/	/	/	65	/
COc1ccc2c(c1)c(=O)c(C(=O)c1ccccc1)cn2Cc1ccc(C)cc1	22	.	.	.	.	14
CC(C)(C)n1nnnc1C(c1cccs1)N(Cc1ccccc1)Cc1ccco1 (stereo not drawn)	.	.	9.6	.	.	.
O=C(OCC#CCSc1nc2ccccc2o1)c1ccco1	.	.	.	.	/	.
C=CCNC(=S)Nc1ccc2cn[nH]c2c1	/	/	/	/	.	/
CN(Cc1nc(Cc2ccccc2F)no1)Cc1cccc2ncccc12	.	/	.	/	.	.
CC1=C(C(=O)c2ccccc2)C(c2ccc(OC(F)F)cc2)NC(=S)N1 (stereo not drawn)	22.4	/	.	/	.	.
O=C(Nc1ccc(F)cc1F)c1ccc(COc2c(F)c(F)cc(F)c2F)o1	.	.	8.6	.	.	.
Nc1nnc(CSCc2cccc(Br)c2)s1	.	/	.	/	.	.
O=C(Nc1ccc(CN2CCCCC2)cc1)Nc1ccc(Br)cc1Cl	.	/	.	/	.	.
Cc1cc(NC(=O)CSc2ncccc2C(=O)O)no1	.	/	.	/	.	.
COCC(=O)Nc1ccc(C(=O)Nc2ccccc2Cl)cc1	.	/	.	/	.	.
COC(=O)c1ccc(NC(=O)c2ccccc2-c2ccccc2C(=O)O)cc1	.	/	.	/	.	.
COC(=O)c1cccc(S(=O)(=O)N(Cc2ccco2)Cc2cc3cc(OC)c(OC)cc3[nH]c2=O)c1	.	.	8.9	.	.	.
COc1cccc(C(=O)c2c[nH]c(C(=O)NCCCN3CCOCC3)c2)c1	.	/	.	/	.	.
CN(C)S(=O)(=O)N1CCN(c2ccc([N+](=O)[O-])c(NC3CC3)c2)CC1	.	/	8.6	/	.	.
CN=CC1=C(O)c2ccccc2C1=O	.	.	.	.	.	.
COc1ccc(NS(=O)(=O)c2ccc(N3CCOCC3)c(NC(=O)c3ccccc3Cl)c2)cc1	.	.	.	.	.	.
Cc1ccc(C(=O)c2cc([N+](=O)[O-])ccc2N2CCOCC2)cc1	18	.	.	.	.	.
SMILES	MT stabilize HCS	Yeast life ext	RAM inhibit	Yeast growth inh	b-catenin transl	HMGR II inh
CCOC(=O)N/N=C/c1c(C)nn(-c2cccc(C(F)(F)F)c2)c1Cl	24	.	.	.	.	.
COc1ccc(NS(=O)(=O)c2ccc(N3CCOCC3)c(NC(=O)c3ccc(OC)cc3)c2)cc1	.	.	8.6	.	.	.
CCSc1ncc(/C=N/Nc2ccc(Cl)cc2)n1C	.	.	.	95	.	.
Oc1c(Br)cc(Br)cc1C=Nc1ccc2c(c1)OCCO2	.	/	.	/	.	.
Cc1cccn2c(=O)c(C=O)c(N3CCN(c4ccc(F)cc4)CC3)nc12	.	/	.	/	.	.
O=C(O)CC1(CC(=O)Nc2ccc(F)c(Cl)c2)CCCCC1	/	/	/	/	.	/
O=C(c1ccco1)N(Cc1cccc([N+](=O)[O-])c1)c1ccc(Br)cc1	.	/	9.3	/	.	.
CSC1=N/C(=C\c2c(F)cccc2Cl)C(=O)S1	.	31	.	.	.	.
COC(=O)CN(C(=O)CSc1nnc(-c2cccc(OC)c2)o1)c1ccc(OC)cc1	.	.	11	.	.	.
Fc1cccc(Cl)c1/C=N/n1c(-c2cccnc2)n[nH]c1=S	.	/	.	/	.	.
Cc1oc2cc([N+](=O)[O-])c(O)c([N+](=O)[O-])c2c1C(=O)c1ccc(Cl)cc1	/	/	/	/	.	/
C=C1CCN(CC(=O)OC)S(=O)(=O)c2ccccc21	/	/	/	/	.	/
Cc1ccc(C(=O)n2c3ccccc3c3ccccc32)cc1	44.0	.	.	.	95.8	.
COc1ccc(CN(C(=O)CSc2nnc(-c3ccccc3C)o2)c2ccc(F)cc2)cc1	.	/	11	.	.	.
CN1C(=O)C(c2nnc(Nc3cccc4ccccc34)s2)C2CC1(C)Oc1ccccc12 (stereo not drawn)	.	.	9.0	.	.	.
O=[N+]([O-])c1cc2oc3c(c2c(C=NCc2ccccc2)c1O)CCCC3	.	68.9	.	.	.	.
CC1=NCCN1CCNC(=O)Nc1ccc(C(C)(C)C)cc1	/	/	/	/	.	/
Cc1cccc(Nc2c3c(nc4ncnn24)CCC3)c1	.	/	.	/	.	.
O=S(=O)(c1ccc(Nc2ccc(-c3ccc4c(c3)OCCO4)nn2)cc1)N1CCCC1	12	.	.	.	/	.
CCN(CC)S(=O)(=O)c1ccc(NC(=O)COC(=O)CNS(=O)(=O)/C=C/c2ccccc2)cc1	.	.	8.4	.	/	.
O=C(NC1CCCc2ccccc21)c1ccccc1 (stereo not drawn)	.	.	.	.	.	.
CCN(CC)P(=O)(Nc1ccccc1Br)c1ccc(N(C)C)cc1NC(=O)c1ccco1 (stereo not drawn)	.	/	.	/	.	.
CC(=C/C(=O)O)/C=C/c1ccco1	.	28	.	.	.	.
Cc1ccc(N=C2NC(=O)/C(=C\c3ccc(C)s3)S2)cc1	6.3	/	.	/	.	.
COc1ccc(/C=C(/NC(=O)c2ccco2)C(=O)N2CCCC2=O)cc1	.	/	.	/	.	.
SMILES	MT stabilize HCS	Yeast life ext	RAM inhibit	Yeast growth inh	b-catenin transl	HMGR II inh
C=Cc1ccc(CSc2cc(C)nc3nc(C)nn23)cc1	/	/	/	/	.	/
CNC(=O)/C(C#N)=C/c1c(N(Cc2ccccc2)Cc2ccccc2)nc2ccccn2c1=O	.	.	.	.	.	.
Cc1ccc(/C=N/NC(=O)CNC(=O)c2cccc([N+](=O)[O-])c2C)o1	.	/	.	/	.	.
CCCC(=Nc1ccccc1)C1=C(O)C(C(=O)OC)C(C)(C)CC1=O (stereo not drawn)	.	.	.	.	.	.
Cc1cc([N+](=O)[O-])ccc1NC(=O)CN1C2CCC1CC(NC(=O)NC13CC4CC(CC(C4)C1)C3)C2 (stereo not drawn)	.	/	.	/	.	.
C=CCOc1ccc(C2C(C#N)=C(N)N(Nc3ccccc3)C3=C2C(=O)CC(C)(C)C3)cc1OC (stereo not drawn)	32	.	.	.	.	.
CCOC(=O)c1ccccc1NC(=O)CN(c1ccc(OCC)cc1)S(C)(=O)=O	.	/	.	/	69.0	.
CCN(CC)Cc1c(C(=O)N2CCc3ccccc3C2)nc2ccc(Cl)cn12	.	/	.	/	.	17
CS(=O)(=O)N(CC(=O)N1CCC(C(N)=O)CC1)c1cc(C(F)(F)F)ccc1Cl	.	/	.	/	.	.
O=c1c(-c2nnc(SCc3ccc(Cl)c(Cl)c3)o2)cccn1Cc1ccccc1	.	.	11	.	/	.
